# ChEMBL document CHEMBL4433206, “Novel Lysine-Based Thioureas as Mechanism-Based Inhibitors of Sirtuin 2 (SIRT2) with Anticancer Activity in a Colorectal Cancer Murine Model” (J Med Chem, 2019)
# pIC50: −log10 of the molar value. The source made the active and inactive calls. No cut-off for these calls is given here.
# Assays:
# SW948 = test: Growth inhibition of human SW948 cells after 72 hrs by CellTiter-Blue assay; format: functional; settings: SW948, 72 h
# NCI-H23 = test: Growth inhibition of human NCI-H23 cells after 72 hrs by CellTiter-Blue assay; format: functional; settings: NCI-H23, 72 h
# MCF7 = test: Growth inhibition of human MCF7 cells after 72 hrs by CellTiter-Blue assay; format: functional; settings: MCF7, 72 h
# HCT-116 [1] = test: Growth inhibition of human HCT116 cells after 72 hrs by CellTiter-Blue assay; format: functional; settings: HCT-116, 72 h
# HCT-116 [2] = test: Inhibition of anchorage-independent cell growth in human HCT116 cells assessed as reduction in colony formation incubated for 5 days followed by compound re-addition and measured after 9 to 11 days by nitro blue tetrazolium chloride-based soft agar colony formation assay; format: functional
# How it was run: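 HCT116 cells were mixed at 500 cells/mL into 0.3% agar growth layer over a 0.6% agar base layer (McCoy's medium, 10% calf serum). Both layers held inhibitor at 2.5–50 μM final. Wells were run in triplicate at 37 °C. Inhibitor-containing growth layer was added again at day 5. At 9–11 days, nitro blue tetrazolium was added overnight and colonies were imaged and counted.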
# [3] = target: T1, NAD-dependent protein deacetylase sirtuin-1 (Homo sapiens) (UniProt Q96EB6); test: Inhibition of SIRT1 in human HCT116 cells assessed as increase in acetylated p53 K382 level at 25 uM after 6 hrs by Western blot analysis; format: cell-based
# T1 sequence (whole entry): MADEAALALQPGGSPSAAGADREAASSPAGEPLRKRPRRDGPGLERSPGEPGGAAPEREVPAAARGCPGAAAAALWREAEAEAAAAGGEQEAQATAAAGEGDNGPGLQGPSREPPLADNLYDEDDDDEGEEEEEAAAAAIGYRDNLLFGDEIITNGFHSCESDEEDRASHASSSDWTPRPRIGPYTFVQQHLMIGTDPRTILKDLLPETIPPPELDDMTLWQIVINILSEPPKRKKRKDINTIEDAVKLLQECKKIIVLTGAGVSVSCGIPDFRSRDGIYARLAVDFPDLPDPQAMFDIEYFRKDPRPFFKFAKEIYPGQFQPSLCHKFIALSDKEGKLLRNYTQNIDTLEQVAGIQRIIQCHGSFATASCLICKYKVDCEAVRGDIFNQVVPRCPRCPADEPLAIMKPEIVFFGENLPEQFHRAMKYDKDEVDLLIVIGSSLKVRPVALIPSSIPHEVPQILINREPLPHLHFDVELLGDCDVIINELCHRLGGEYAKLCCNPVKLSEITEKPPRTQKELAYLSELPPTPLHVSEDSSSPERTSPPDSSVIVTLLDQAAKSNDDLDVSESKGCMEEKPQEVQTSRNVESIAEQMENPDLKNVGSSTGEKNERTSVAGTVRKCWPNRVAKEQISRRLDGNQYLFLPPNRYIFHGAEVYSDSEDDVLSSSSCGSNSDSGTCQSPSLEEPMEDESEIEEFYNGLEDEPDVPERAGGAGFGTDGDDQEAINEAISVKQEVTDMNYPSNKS
# [4] = target: T1, NAD-dependent protein deacetylase sirtuin-1 (Homo sapiens); test: Inhibition of SIRT1 in Trichostatin A treated human HCT116 cells assessed as increase in acetylated p53 K382 level at 10 to 50 uM after 6 hrs by Western blot analysis
# How it was run: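 HCT116 cells were seeded at 400 000 per well, grown 24 h, then cotreated with 400 nM TSA and inhibitor (25 μM, or 10–50 μM) for 6 h at 37 °C. Cells were lysed in 4% SDS buffer, pH 7.4. 50 μg of lysate was resolved by 12% SDS-PAGE and blotted for acetyl-p53 K382 antibody, with β-actin as loading control. Detection was by ECL.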
# A549 = test: Growth inhibition of human A549 cells after 72 hrs by CellTiter-Blue assay; format: functional; settings: A549, 72 h
# [5] = Toxicity in NSG mouse xenografted with human HCT116 cells harboring KRAS G13D mutant assessed as body weight loss at 100 mg/kg, ip administered daily for 12 days measured during compound dosing; settings: in vivo, 288 h
# [6] = target: T2, NAD-dependent protein deacetylase sirtuin-1 (Homo sapiens, UniProt Q96EB6); test: Inhibition of human SIRT1 deacetylase activity using acetylated H3K9 as substrate preincubated for 15 mins followed by substrate addition and measured after 3 mins by UV-HPLC analysis
# T2 sequence (Q96EB6 whole entry): T1 sequence (whole entry)
# [7] = target: T3, NAD-dependent protein deacetylase sirtuin-2 (Homo sapiens, UniProt Q8IXJ6); test: Inhibition of recombinant human N-terminal His6-tagged/SUMO-fused SIRT2 (38 to 356 residues) expressed in Escherichia coli BL21 assessed as reduction in deacetylase activity using acetylated H3K9 as substrate preincubated for 15 mins followed by substrate addition and measured after 6 mins by UV-HPLC analysis
# T3 sequence (Q8IXJ6 whole entry): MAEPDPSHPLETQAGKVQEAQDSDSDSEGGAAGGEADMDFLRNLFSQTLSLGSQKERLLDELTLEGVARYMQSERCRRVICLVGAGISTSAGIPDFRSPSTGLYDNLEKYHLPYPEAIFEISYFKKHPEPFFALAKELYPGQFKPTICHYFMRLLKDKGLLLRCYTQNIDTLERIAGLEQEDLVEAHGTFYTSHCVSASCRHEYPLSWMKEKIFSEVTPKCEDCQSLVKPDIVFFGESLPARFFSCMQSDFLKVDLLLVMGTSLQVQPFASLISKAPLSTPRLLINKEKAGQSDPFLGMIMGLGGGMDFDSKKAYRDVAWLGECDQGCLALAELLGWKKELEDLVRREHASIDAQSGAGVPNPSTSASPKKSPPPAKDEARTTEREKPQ
# [8] = Cytotoxicity against human HME1 cells after 72 hrs by CellTiter-Blue assay; format: cell-based
# How it was run: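 Cells were seeded per well (HCT116 1000; MDA-MB-231, MDA-MB-468, NCI-H23, A549, SW948 2000; MCF7, BxPC-3, HME1 3000) and left 20 h at 37 °C. Inhibitor was added at 1–100 μM final for 72 h at 37 °C. CellTiter-Blue was then added for 4 h, and fluorescence was read at ex 560/em 590 nm.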
# [9] = Toxicity in NSG mouse xenografted with human HCT116 cells harboring KRAS G13D mutant assessed as body weight loss at 100 mg/kg, ip administered daily for 12 days measured during compound dosing; format: organism-based; settings: in vivo, 288 h
# HCT-116 [10] = test: Antitumor activity against human HCT116 cells harboring KRAS G13D mutant xenografted in NSG mouse assessed as tumor growth inhibition by measuring reduction in tumor weight at 100 mg/kg, ip administered daily for 12 days and measured post-last dose relative to control; format: functional; settings: HCT-116, ip, 288 h, read-out: TGI
# How it was run: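 NSG mice, female and male, about 4–8 weeks old, were implanted with 1 × 10⁶ HCT116 cells on both sides of the abdomen. Tumours grew 3–5 days until visible. Compound was given ip daily for 12 days in vehicle containing 10% DMSO and 10% Kolliphor EL (dosing solution 10 mg/mL); control mice received vehicle. Tumour volume was measured daily; tumours were excised and weighed on the last day. Unpaired two-tailed t-test.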
# MDA-MB-231 = test: Growth inhibition of human MDA-MB-231 cells after 72 hrs by CellTiter-Blue assay; format: functional; settings: MDA-MB-231, 72 h
# MDA-MB-468 = test: Growth inhibition of human MDA-MB-468 cells after 72 hrs by CellTiter-Blue assay; format: functional; settings: MDA-MB-468, 72 h
GI50 (SW948) [µM],GI50 (NCI-H23) [µM],GI50 (MCF7) [µM],GI50 (HCT-116 [1]) [µM],GI50 (HCT-116 [2]) [µM],inhibition [3],inhibition [4],GI50 (A549) [µM],pIC50 [6],pIC50 [7],GI50 (MDA-MB-231) [µM],GI50 (MDA-MB-468) [µM],SMILES,Activity [5],Activity [8],Activity [9],inhibition in vivo at 100 mg/kg (HCT-116 [10]) [%]
30,35.8,42.6,58.9,7.4,inactive,inactive,20.8,4.96,7.21,27.2,26.1,CCCCCCCCNC(=S)NCCCC[C@H](NC(=O)OCc1ccccc1)C(=O)Nc1ccccc1,Non-Toxic,Non-Toxic,Non-Toxic,78
12.8,15.6,18.4,54.4,7,inactive,inactive,9,< 3.70,6.82,14.8,13.4,CCCCCCCCCCNC(=S)NCCCC[C@H](NC(=O)OCc1ccccc1)C(=O)Nc1ccccc1,Non-Toxic,Non-Toxic,Non-Toxic,49
